Experimental data reported in ChEMBL document CHEMBL3769385 (J Med Chem, 2016).
The source made the active and inactive calls.

Tests used:
[1] = biological target: Beta-2 adrenergic receptor (Homo sapiens, UniProt P07550); test: Binding affinity to human beta-2 adrenergic receptor by radioligand binding assay
[2] = biological target: T1, 5-hydroxytryptamine receptor 1A (Homo sapiens, UniProt P08908); test: Binding affinity to human 5HT1A receptor by radioligand binding assay
T1 sequence (P08908 whole entry): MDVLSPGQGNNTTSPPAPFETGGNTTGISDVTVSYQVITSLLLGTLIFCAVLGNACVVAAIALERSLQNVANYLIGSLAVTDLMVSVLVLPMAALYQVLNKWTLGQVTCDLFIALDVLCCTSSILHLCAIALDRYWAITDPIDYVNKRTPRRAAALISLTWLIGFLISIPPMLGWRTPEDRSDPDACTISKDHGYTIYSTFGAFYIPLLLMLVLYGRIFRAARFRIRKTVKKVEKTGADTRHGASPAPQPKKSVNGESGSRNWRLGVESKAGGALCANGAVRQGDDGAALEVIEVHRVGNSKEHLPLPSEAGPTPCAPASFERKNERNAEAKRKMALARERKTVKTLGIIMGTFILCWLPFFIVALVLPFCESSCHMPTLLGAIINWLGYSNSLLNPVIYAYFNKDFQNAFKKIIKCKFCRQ

Mus musculus [3] = test: Cataleptic activity in C57BL/6J mouse at 0.01 to 30 mg/kg, ip measured after 60 mins; format: ADME, organism-based; conditions: in vivo, 1 h
[4] = biological target: T2, Muscarinic acetylcholine receptor M5 (Homo sapiens, UniProt P08912); test: Binding affinity to human muscarinic acetylcholine M5 receptor by radioligand binding assay
T2 sequence (P08912 whole entry): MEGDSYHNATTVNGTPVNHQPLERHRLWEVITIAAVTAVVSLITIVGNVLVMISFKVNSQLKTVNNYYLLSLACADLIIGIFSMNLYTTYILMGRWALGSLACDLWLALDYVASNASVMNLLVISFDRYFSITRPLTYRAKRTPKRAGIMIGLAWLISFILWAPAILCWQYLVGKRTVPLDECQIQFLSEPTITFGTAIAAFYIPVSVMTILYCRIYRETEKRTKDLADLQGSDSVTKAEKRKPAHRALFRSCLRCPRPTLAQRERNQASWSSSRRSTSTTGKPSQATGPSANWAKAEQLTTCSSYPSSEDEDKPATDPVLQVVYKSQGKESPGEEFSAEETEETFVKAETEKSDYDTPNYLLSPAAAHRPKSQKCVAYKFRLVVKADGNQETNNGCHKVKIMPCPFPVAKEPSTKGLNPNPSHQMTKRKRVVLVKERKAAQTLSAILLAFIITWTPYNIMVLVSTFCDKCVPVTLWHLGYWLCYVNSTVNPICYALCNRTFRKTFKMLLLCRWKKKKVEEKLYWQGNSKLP

[5] = biological target: 5-hydroxytryptamine receptor 7 (Homo sapiens, UniProt P34969); test: Binding affinity to human 5HT7 receptor by radioligand binding assay
D(2) dopamine receptor = D(2) dopamine receptor (Homo sapiens, UniProt P14416); test: Binding affinity to human dopamine D2 receptor by radioligand binding assay
[6] = Binding affinity to sigma 2 receptor (unknown origin) by radioligand binding assay; parameters: species or system Homo sapiens
Histamine H2 receptor = Histamine H2 receptor (Homo sapiens, UniProt P25021); test: Binding affinity to histamine H2 receptor (unknown origin) by radioligand binding assay
[7] = biological target: T3, Alpha-2C adrenergic receptor (Homo sapiens, UniProt P18825); test: Binding affinity to human alpha-2C adrenergic receptor by radioligand binding assay
T3 sequence (P18825 whole entry): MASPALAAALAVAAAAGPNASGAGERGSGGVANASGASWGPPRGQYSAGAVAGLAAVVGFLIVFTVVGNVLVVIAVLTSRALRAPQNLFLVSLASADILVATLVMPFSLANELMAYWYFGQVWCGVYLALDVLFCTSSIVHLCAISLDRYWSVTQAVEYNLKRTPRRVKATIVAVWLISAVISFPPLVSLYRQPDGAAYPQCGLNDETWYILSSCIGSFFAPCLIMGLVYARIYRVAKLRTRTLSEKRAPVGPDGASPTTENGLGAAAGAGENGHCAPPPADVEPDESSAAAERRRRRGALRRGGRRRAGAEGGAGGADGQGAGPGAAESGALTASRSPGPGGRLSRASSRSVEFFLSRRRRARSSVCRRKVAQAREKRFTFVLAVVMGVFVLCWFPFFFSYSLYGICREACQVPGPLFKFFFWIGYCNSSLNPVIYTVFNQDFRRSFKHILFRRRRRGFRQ

D(4) dopamine receptor = biological target: T4, D(4) dopamine receptor (Homo sapiens, UniProt P21917); test: Binding affinity to human dopamine D4 receptor by radioligand binding assay
T4 sequence (P21917 whole entry): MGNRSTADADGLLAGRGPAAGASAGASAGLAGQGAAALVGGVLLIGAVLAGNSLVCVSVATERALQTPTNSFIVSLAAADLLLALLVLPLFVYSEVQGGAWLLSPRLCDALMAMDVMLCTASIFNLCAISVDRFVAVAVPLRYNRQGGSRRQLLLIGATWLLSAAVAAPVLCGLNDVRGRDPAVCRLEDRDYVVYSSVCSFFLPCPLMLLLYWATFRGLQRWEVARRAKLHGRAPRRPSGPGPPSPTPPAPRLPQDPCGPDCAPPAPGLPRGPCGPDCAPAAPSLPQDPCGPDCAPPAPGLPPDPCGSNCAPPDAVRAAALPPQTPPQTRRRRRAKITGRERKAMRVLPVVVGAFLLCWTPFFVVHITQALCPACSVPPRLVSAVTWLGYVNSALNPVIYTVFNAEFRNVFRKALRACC

[8] = biological target: 5-hydroxytryptamine receptor 6 (Homo sapiens, UniProt P50406); test: Binding affinity to human 5HT6 receptor by radioligand binding assay
[9] = biological target: T5, Alpha-2A adrenergic receptor (Homo sapiens, UniProt P08913); test: Binding affinity to human alpha-2A adrenergic receptor by radioligand binding assay
T5 sequence (P08913 whole entry): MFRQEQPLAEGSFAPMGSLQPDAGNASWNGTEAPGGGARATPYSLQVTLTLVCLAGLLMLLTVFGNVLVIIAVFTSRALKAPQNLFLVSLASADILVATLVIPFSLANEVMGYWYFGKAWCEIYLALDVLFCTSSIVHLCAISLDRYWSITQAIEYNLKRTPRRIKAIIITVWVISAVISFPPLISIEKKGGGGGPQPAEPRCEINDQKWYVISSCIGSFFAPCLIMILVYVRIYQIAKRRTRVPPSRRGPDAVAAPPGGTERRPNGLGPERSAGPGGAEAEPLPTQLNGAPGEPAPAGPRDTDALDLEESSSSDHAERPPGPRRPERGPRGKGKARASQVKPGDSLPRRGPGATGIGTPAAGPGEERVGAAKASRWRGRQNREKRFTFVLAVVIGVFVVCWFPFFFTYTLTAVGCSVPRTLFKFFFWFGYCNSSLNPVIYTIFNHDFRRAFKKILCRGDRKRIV

D(3) dopamine receptor = D(3) dopamine receptor (Homo sapiens, UniProt P35462); test: Binding affinity to dopamine D3 receptor (unknown origin) by radioligand binding assay
[10] = biological target: Sodium-dependent serotonin transporter (Homo sapiens, UniProt P31645); test: Binding affinity to human SERT by radioligand binding assay
Mus musculus [11] = test: Cognitive enhancing effect in NR1-KD mouse hypoglutamatergic model of schizophrenia assessed as reduction in duration of object exploration during training at 0.5 to 1 mg/kg, ip administered for 30 mins measured for 3 days relative to wild type mouse; format: functional, organism-based
Method in brief: (§1)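 Three daily 5-min trials: empty-chamber acclimation, two identical objects, then 24 h later one familiar plus one novel object (long-term memory). Sessions video-recorded; time spent investigating objects scored at training and testing.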

Mus musculus [12] = test: Effect on 120 dB acoustic stimulus-induced pulse-only response in C57BL/6J mouse at 4 mg/kg, ip administered for 10 mins; format: functional, organism-based
Method in brief: (§2)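 Adult male C57BL/6 mice, n = 8–11/group, given vehicle or 0.5–4 mg/kg, then vehicle or 3 mg/kg amphetamine 10 min later. After 10 min acclimation in a startle chamber, 42 trials were run: 18 pulse-only (120 dB), 18 prepulse-pulse (4, 8, 12 dB prepulses) and 6 null. Peak startle (arbitrary units) was taken within 65 ms of pulse onset.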

Mus musculus [13] = test: Increase in AMPH-disrupted 4 to 12 dB prepulse inhibition in C57BL/6J mouse at 4 mg/kg, ip administered for 10 mins followed by AMPH challenge; format: functional, organism-based; method in brief: as §2
Mus musculus [14] = test: Cognitive enhancing effect in NR1-KD mouse hypoglutamatergic model of schizophrenia assessed as reduction in duration of object exploration during testing at 0.5 to 1 mg/kg, ip administered for 30 mins measured for 3 days relative to wild type mouse; format: functional, organism-based; method in brief: as §1
Mus musculus [15] = test: Increase in AMPH-disrupted 4 to 12 dB prepulse inhibition in C57BL/6J mouse at 2 mg/kg administered for 10 mins followed by AMPH challenge; format: functional, organism-based; method in brief: as §2
Mus musculus [16] = test: Cognitive enhancing effect in NR1-KD mouse hypoglutamatergic model of schizophrenia at 0.5 to 1 mg/kg, ip administered for 30 mins measured for 3 days by novel object recognition memory test; format: functional, organism-based; method in brief: as §1
Mus musculus [17] = test: Effect on 120 dB acoustic stimulus-induced pulse-only response in C57BL/6J mouse at 4 mg/kg, ip administered for 10 mins followed by AMPH challenge; format: functional, organism-based; method in brief: as §2
Mus musculus [18] = test: Reduction in 120 dB acoustic stimulus-induced pulse-only response in C57BL/6J mouse at 0.5 to 2 mg/kg dose followed by AMPH challenge; format: functional, organism-based; method in brief: as §2
Mus musculus [19] = test: Restoration of AMPH-disrupted 4 to 12 dB prepulse inhibition in C57BL/6J mouse at 0.5 to 1 mg/kg, ip administered for 10 mins followed by AMPH challenge; format: functional, organism-based; method in brief: as §2
Mus musculus [20] = test: Suppression of AMPH-stimulated hyperlocomotion in C57BL/6J mouse assessed as reduction in distance travelled in open field at 5 to 30 mg/kg, ip administered for 15 mins followed by AMPH challenge measured after 105 mins; format: functional, organism-based
Method in brief: (§3)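 Mice, n = 7–10/treatment, injected with vehicle or 2–30 mg/kg and placed in an open field monitored by infrared beams. After 15 min baseline, they were given vehicle or 3 mg/kg d-amphetamine and recorded for a further 105 min. Distance travelled was taken in 5-min bins or as a cumulative value over 15 min baseline plus 75 min post-amphetamine.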

Mus musculus [21] = test: Suppression of AMPH-stimulated hyperlocomotion in C57BL/6J mouse assessed as reduction in distance travelled in open field at 2 mg/kg, ip administered for 15 mins followed by AMPH challenge measured after 105 mins; format: functional, organism-based; method in brief: as §3
Mus musculus [22] = test: Attenuation of novel object recognition memory in wild type mouse assessed as decrease in preference for novel object at 1 mg/kg, ip administered for 30 mins measured for 3 days; format: functional, organism-based; method in brief: as §1
[23] = biological target: 5-hydroxytryptamine receptor 2B (Homo sapiens, UniProt P41595); test: Agonist activity at recombinant human 5HT2B receptor expressed in Flp-In-293 cells assessed as calcium flux at 10 uM by FLIPR assay relative to 5-HT; format: functional, cell-based
Mus musculus [24] = test: Cataleptic activity in ip dosed C57BL/6J mouse measured after 60 mins; format: organism-based; conditions: in vivo, 1 h
Method in brief: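 Male C57BL/6J mice, n = 8–10/treatment/time-point, front paws placed on a 2.5 mm horizontal bar with rear paws on the bench, tested at baseline and then injected with vehicle, haloperidol (0.01–10 mg/kg) or test agent (0.01–30 mg/kg). Separate groups were scored at 60 min as time until paw removal, with a 60 s cut-off.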

Sequence of 5-hydroxytryptamine receptor 6 (P50406 whole entry): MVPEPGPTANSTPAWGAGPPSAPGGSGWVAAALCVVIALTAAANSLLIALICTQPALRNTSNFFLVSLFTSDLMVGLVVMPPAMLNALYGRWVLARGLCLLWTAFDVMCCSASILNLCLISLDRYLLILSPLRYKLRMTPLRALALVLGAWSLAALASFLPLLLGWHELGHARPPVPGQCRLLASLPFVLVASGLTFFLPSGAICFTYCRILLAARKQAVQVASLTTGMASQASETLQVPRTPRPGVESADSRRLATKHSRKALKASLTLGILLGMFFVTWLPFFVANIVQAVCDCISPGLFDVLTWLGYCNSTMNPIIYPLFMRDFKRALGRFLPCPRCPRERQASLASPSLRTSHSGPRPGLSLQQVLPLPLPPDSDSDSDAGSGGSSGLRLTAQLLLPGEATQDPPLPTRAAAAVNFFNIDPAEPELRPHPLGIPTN
Sequence of 5-hydroxytryptamine receptor 7 (P34969 whole entry): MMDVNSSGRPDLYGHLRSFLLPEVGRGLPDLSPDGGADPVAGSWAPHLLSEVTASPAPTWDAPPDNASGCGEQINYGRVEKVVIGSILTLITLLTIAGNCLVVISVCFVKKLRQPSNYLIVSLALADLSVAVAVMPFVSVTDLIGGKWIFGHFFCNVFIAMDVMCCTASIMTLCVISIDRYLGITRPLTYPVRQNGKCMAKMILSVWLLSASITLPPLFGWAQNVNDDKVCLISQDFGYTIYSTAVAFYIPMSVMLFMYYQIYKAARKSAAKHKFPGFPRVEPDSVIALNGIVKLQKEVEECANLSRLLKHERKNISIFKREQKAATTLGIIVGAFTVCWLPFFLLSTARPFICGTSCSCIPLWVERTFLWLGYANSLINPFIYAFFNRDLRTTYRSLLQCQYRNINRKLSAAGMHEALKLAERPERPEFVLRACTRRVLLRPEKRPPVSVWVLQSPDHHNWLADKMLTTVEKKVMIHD
Sequence of D(3) dopamine receptor (P35462 whole entry): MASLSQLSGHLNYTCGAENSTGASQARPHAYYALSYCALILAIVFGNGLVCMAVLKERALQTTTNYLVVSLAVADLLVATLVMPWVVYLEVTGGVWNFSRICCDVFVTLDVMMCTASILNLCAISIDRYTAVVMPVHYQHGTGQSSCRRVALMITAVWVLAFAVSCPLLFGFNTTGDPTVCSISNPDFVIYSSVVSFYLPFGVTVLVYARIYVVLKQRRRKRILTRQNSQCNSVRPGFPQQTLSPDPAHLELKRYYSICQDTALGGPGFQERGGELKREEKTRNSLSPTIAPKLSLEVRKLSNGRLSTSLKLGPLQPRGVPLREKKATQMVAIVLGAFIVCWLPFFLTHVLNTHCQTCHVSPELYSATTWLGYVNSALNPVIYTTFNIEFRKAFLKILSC
Sequence of Beta-2 adrenergic receptor (P07550 whole entry): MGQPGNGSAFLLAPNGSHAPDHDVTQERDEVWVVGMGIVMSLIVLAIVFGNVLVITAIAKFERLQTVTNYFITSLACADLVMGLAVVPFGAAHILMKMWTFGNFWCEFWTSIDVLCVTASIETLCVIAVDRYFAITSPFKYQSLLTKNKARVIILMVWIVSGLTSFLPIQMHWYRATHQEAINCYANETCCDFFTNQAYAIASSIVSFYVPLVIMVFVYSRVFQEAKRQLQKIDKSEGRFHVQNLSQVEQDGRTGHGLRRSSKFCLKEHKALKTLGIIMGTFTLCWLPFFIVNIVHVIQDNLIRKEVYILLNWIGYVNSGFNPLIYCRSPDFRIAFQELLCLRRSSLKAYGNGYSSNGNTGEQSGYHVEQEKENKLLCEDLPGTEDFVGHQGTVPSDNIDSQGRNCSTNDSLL
Sequence of D(2) dopamine receptor (P14416 whole entry): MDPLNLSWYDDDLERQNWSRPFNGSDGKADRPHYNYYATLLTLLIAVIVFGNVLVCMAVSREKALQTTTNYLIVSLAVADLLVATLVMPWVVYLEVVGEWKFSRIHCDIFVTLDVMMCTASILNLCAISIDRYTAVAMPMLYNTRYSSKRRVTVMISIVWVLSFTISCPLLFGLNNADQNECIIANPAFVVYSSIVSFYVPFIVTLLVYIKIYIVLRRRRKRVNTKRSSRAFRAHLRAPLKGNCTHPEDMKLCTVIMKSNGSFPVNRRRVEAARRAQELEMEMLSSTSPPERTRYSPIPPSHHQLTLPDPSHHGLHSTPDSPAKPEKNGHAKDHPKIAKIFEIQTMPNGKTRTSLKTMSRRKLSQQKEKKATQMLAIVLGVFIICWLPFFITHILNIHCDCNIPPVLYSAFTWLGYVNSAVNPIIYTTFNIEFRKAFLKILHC
Sequence of Sodium-dependent serotonin transporter (P31645 whole entry): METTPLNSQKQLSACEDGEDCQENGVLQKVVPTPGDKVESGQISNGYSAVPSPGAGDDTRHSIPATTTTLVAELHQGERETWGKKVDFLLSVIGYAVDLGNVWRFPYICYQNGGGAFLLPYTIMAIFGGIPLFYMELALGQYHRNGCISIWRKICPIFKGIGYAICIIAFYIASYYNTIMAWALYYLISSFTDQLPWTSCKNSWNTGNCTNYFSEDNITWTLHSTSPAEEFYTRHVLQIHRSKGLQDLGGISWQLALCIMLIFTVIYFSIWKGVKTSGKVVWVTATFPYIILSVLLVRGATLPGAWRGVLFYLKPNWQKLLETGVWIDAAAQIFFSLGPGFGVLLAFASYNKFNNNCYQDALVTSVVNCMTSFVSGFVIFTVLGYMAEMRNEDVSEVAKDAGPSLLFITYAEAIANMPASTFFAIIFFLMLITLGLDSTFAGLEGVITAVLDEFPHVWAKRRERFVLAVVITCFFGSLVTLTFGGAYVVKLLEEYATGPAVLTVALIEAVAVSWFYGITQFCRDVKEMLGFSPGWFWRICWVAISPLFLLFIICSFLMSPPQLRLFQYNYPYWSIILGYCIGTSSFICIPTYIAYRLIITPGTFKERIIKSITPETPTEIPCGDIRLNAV
Sequence of Histamine H2 receptor (P25021 whole entry): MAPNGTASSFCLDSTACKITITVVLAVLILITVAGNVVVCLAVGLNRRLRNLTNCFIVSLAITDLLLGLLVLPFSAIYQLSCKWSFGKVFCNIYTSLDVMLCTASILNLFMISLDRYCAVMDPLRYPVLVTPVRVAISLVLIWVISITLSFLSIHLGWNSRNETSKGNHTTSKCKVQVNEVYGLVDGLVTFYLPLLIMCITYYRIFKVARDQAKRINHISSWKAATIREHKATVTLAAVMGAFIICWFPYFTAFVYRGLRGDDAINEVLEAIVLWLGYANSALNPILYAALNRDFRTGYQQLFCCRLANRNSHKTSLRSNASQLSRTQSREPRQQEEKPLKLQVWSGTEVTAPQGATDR
Sequence of 5-hydroxytryptamine receptor 2B (P41595 whole entry): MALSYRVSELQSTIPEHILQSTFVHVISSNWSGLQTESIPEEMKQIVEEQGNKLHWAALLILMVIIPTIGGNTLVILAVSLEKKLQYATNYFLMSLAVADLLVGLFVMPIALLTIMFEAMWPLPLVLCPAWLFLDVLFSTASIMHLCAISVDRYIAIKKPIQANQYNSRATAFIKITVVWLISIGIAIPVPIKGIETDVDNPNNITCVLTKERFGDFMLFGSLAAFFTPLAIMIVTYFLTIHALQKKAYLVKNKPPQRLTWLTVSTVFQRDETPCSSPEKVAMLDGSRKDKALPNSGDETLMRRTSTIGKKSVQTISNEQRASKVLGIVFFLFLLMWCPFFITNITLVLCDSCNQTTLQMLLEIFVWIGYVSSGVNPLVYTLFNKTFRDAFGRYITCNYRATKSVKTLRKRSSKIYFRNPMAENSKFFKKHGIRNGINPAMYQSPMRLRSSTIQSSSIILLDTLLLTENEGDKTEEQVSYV

Work on `C=CCOc1cc(F)c(F)cc1C1CC1CN.Cl` (single isomer, unassigned; (+)) yielded a Ki [1] of 807 nM, a Ki ([2]; read-out: Ki) of 750 nM and a Ki ([2]; read-out: pKi (converted)) of 933 nM. For the same compound, the Activity (Mus musculus [3]) was “Non-toxic”, the Ki [4] was 2840 nM and the Ki ([5]; read-out: Ki) was 1270 nM. It also gave a Ki ([5]; read-out: pKi (converted)) of 1020 nM, a Ki (D(2) dopamine receptor) of 4900 nM and a Ki [6] of 2110 nM. For the same compound, the pKi [6] was 5.68, the Ki (Histamine H2 receptor) was 3390 nM and the Ki [7] was 278 nM. The Ki (D(4) dopamine receptor) was 1680 nM, the Ki ([8]; read-out: Ki) was 111 nM and the Ki ([8]; read-out: pKi (converted)) was 115 nM. The Ki ([9]; read-out: Ki) was 661 nM, the Ki ([9]; read-out: pKi (converted)) was 166 nM and the Ki (D(3) dopamine receptor; read-out: Ki) was 201 nM. For the same compound, the Ki (D(3) dopamine receptor; read-out: pKi (converted)) was 195 nM and the Ki [10] was 1260 nM.

With `C=CCOc1cc(F)c(F)cc1C1CC1CN` (single isomer, unassigned; (+)) the Activity (Mus musculus [11]) was “Active”, the Activity (Mus musculus [12]) was “inactive” and the Activity (Mus musculus [13]) was “inactive”. For the same compound, the Activity (Mus musculus [14]) was “Active”, the Activity (Mus musculus [15]) was “Active” and the Activity (Mus musculus [16]) was “Active”. For the same compound, the Activity (Mus musculus [17]) was “inactive”, the Activity (Mus musculus [18]) was “Active” and the Activity (Mus musculus [19]) was “Active”. For the same compound, the Activity (Mus musculus [20]) was “Dose-dependent effect”, the Activity (Mus musculus [21]) was “inactive” and the Activity (Mus musculus [22]) was “Active”.

In the case of `C=CCOc1cc(F)c(F)cc1C1CC1CN` (single isomer, unassigned; (-)), the Emax [23] is reported as under 15%.

With `O=C(CCCN1CCC(O)(c2ccc(Cl)cc2)CC1)c1ccc(F)cc1` [HALOPERIDOL] the Activity (Mus musculus [24]) was “Dose-dependent effect”.
